# In PubChem BioAssay AID588425 (Johns Hopkins Ion Channel Center, 2011):
# The source made the active and inactive calls.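 How the source made its calls: active means any inhibition of the KCNQ1 potassium channel at some tested dose, with a fitted dose response curve; inactive means no inhibition at any dose or no curve fitted.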
# Biological target: Potassium voltage-gated channel subfamily KQT member 1 (Homo sapiens) (UniProt P51787)
# Experiment: human KCNQ1 blockade by KCNQ2 inhibitors – automated patch clamp, KCNQ1-CHO cells, selectivity assay for KCNQ2 inhibitor project, SAR follow-up (AID 588425)
# Settings: at 30 µM (top of the series)
# In short: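 System: KCNQ1-expressing CHO cells | Medium: NaCl/HEPES external, KCl/K-gluconate internal solutions | Probe or stimulus: Voltage stimulus from -70 mV holding, stepped to +40 mV | Schedule: 2,000 ms depolarization per sweep | Measured by: Automated patch clamp, amphotericin B-perforated recording of potassium current | Read-out: Percent current change relative to pre-compound current | Repeats: Four replicate recordings per concentration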
# Chain of Potassium voltage-gated channel subfamily KQT member 1 (Homo sapiens) (P51787 whole entry, looked up): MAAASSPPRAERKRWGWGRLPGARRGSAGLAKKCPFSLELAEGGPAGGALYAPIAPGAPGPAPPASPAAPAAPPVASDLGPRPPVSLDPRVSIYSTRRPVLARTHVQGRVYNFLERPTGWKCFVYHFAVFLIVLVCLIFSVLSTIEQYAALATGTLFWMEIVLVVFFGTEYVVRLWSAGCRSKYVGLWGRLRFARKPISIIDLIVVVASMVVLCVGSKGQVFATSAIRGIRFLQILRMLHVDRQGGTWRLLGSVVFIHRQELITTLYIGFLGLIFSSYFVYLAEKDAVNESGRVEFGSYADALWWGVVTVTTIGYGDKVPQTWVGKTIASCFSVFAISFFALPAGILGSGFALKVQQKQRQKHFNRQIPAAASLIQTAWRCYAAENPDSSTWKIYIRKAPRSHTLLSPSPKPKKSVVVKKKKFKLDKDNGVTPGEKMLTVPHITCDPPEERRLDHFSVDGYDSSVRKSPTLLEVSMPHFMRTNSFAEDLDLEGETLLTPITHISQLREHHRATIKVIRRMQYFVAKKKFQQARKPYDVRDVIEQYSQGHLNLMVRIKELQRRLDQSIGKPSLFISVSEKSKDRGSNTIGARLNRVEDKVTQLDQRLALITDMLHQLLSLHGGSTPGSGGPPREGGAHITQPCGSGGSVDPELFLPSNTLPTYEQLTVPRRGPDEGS
row,Compound,"current change, negative = inhibition"
1,C[C@H](C(=O)Nc1ccccc1N1CCCC1)c1ccccc1,inactive
2,CCC(C(=O)Nc1ccccc1N1CCCC1)c1ccc(Cl)cc1 (stereo unspecified),inactive
3,CCC(C(=O)Nc1ccccc1-c1ccccc1)c1ccccc1 (stereo unspecified),inactive
4,CCC(C(=O)Nc1ccccc1N1CCCC1)c1cccc(C)c1 (stereo unspecified),inactive
5,CC[C@H](C(=O)Nc1ccc(N2CCCC2)cc1)c1ccccc1,inactive
6,CCC(C(=O)Nc1ccccc1N1CCCC1)c1ccccc1F (stereo unspecified),inactive
7,CCC(C(=O)Nc1ccccc1N1CCCC1)c1cccc(C(F)(F)F)c1 (stereo unspecified),inactive

# Same assay, conditions: automated patch clamp current
row,Compound,IC50 [µM]
1,CCC(C(=O)Nc1ccccc1-n1cccc1)c1ccccc1 (stereo unspecified),13.7
2,CCC(C(=O)Nc1ccc(N2CCCC2)cc1)c1ccccc1 (stereo unspecified),29
3,CC[C@H](C(=O)Nc1ccccc1N1CCCC1)c1ccccc1,2.92
4,CCC(C(=O)Nc1ccccc1N1CCCC1)c1ccc(F)c(F)c1 (stereo unspecified),2.58
5,CC[C@@H](C(=O)Nc1ccccc1N1CCCC1)c1ccccc1,8.67
6,CCC(C(=O)Nc1ccccc1N1CCCC1)c1ccccc1 (stereo unspecified),19.5
7,CCC(C(=O)Nc1ccccc1N1CCCC1)c1cccc(OC)c1 (stereo unspecified),22.1
8,CCC(C(=O)Nc1ccccc1N1CCCC1)c1cccc(F)c1 (stereo unspecified),17.7
9,O=C(Nc1ccccc1N1CCCC1)C1CCc2ccccc21 (stereo unspecified),12.1
10,CC[C@@H](C(=O)Nc1ccc(N2CCCC2)cc1)c1ccccc1,14.9
11,CCC(C(=O)Nc1ccccc1N1CCCC1)c1ccc(Cl)c(Cl)c1 (stereo unspecified),9.96
12,CC(C(=O)Nc1ccccc1N1CCCC1)c1ccccc1 (stereo unspecified),29
13,CCC(C(=O)Nc1ccccc1N1CCCC1)c1ccc(F)cc1 (stereo unspecified),6.8
14,CCC(C(=O)Nc1ccccc1N1CCCC1)c1cccc(Cl)c1 (stereo unspecified),11.2
